Data: ChEMBL document CHEMBL4765449, “Synthesis, biological evaluation and toxicity of novel tetrandrine analogues” (Eur J Med Chem, 2020)
Active and inactive are the calls of the source. No cut-off for these calls is given here.

Key:
HepG2 [1] = test: Cytotoxicity against human HepG2 cells overexpressing EGFP-CYP3A4 assessed as reduction in cell viability at 15 uM measured after 24 hrs by propidium iodide staining based flow cytometry; type: functional
Outline: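 HepG2 stably transfected (G418 0.5 mg/mL, four weeks; plasmid confirmed by PCR) with pcDNA3-CYP3A4-EGFP or empty vector, 0.1 × 10^6 per well, adhered overnight; 15 μM compound 24 h. Propidium iodide staining and flow cytometry; specific cell death relative to control. Three independent experiments.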

CEM [2] = test: Inhibition of P-gp in vincristine-resistant human CEM cells at 0.1 to 1 uM using calcein-AM as substrate preincubated for 30 mins followed by compound washout and subsequent substrate addition measured after 60 mins by flow cytometric analysis; type: cell-based; conditions: dose 0.1-1 µM
CCRF-CEM [3] = test: Effect on P-gp expression in vincristine-resistant human CEM cells at 1 uM measured after 1.5 hrs by immunostaining based flow cytometry; type: functional, cell-based
Outline: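 VCR-R CEM, 2 × 10^4 cells, 1 μM compound 1.5 h at 37 °C; washed in ice-cold 1% BSA/PBS, stained 30 min at 4 °C in dark with FITC anti-human P-gp, isotype control for background; flow cytometry, gMFI normalized to DMSO. Three independent experiments.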

CEM [4] = test: Inhibition of P-gp in vincristine-resistant human CEM cells assessed as potentiation of vincristine-induced apoptosis 1 uM measured after 48 hrs by propidium iodide staining based flow cytometry; type: cell-based
Outline: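 VCR-R CEM, 0.125 × 10^6 per well, rested 4 h, then incubated 48 h with increasing vincristine with or without 1 μM compound; apoptosis by propidium iodide staining and flow cytometry. Three independent experiments.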

CEM [5] = test: Effect on AKT phosphorylation at Ser473 residue in vincristine-resistant human CEM cells at 5 uM measured after 24 hrs by Western blot analysis; type: cell-based
Outline: (§1)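 VCR-R CEM cells, 2 × 10^6 per well, seeded 4 h before 5 μM compound or DMSO for 24 h; RIPA lysis, SDS-PAGE, PVDF blotting, chemiluminescence. Probed for p-Akt (Ser473), total Akt, PARP, Bcl-xL, Mcl-1; stain-free total protein as loading control.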

CCRF-CEM [6] = test: Effect on Bcl-XL expression in vincristine-resistant human CEM cells at 5 uM measured after 24 hrs by Western blot analysis; type: functional, cell-based; outline: as §1
CCRF-CEM [7] = test: Effect on MCL1 expression in vincristine-resistant human CEM cells at 5 uM measured after 24 hrs by Western blot analysis; type: functional, cell-based; outline: as §1
CCRF-CEM [8] = test: Induction of apoptosis in vincristine-resistant human CEM cells assessed as increase in PARP cleavage at 5 uM measured after 24 hrs by Western blot analysis; type: functional, cell-based; outline: as §1
CCRF-CEM [9] = test: Induction of mitochondrial membrane disruption in vincristine-resistant human CEM cells at 5 uM measured after 24 hrs by JC-1 dye based flow cytometric analysis; type: functional, cell-based
Outline: (§2)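 Cells (HepG2 adhered overnight; VCR-R CEM seeded 4 h before) treated with DMSO or 5 μM for 24 h; JC-1 (1 μg/mL) 1 h before harvest, PBS wash, flow cytometry; green shift read as loss of ΔΨm. CCCP (100 μM, 1 h) positive control; elacridar (5 μM) present for CEM staining.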

HepG2 [10] = test: Induction of apoptosis in human HepG2 cells assessed as increase in PARP cleavage at 5 uM measured after 24 hrs by Western blot analysis; type: functional, cell-based
Outline: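 HepG2, 0.5 × 10^6 per well, adhered overnight, then DMSO or 5 μM compound; RIPA lysates immunoblotted by SDS-PAGE/PVDF with chemiluminescent detection.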

HepG2 [11] = test: Induction of mitochondrial membrane disruption in human HepG2 cells at 5 uM measured after 24 hrs by JC-1 dye based flow cytometric analysis; type: functional, cell-based; outline: as §2
HepaRG [12] = test: Cytotoxicity against human HepaRG cells overexpressing EGFP-CYP3A4 assessed as reduction in cell viability at 10 uM measured after 24 hrs by propidium iodide staining based flow cytometry; type: ADME
Outline: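 HepaRG cells, differentiated, transiently transfected with pcDNA3-CYP3A4-EGFP or empty vector 16 h before stimulation; 10 μM compound for 24 h. Propidium iodide (5 μg/mL in PBS) staining, flow cytometry without FSC/SSC gating; specific cell death = % dead (treated) − % dead (control). Three independent experiments.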

HepaRG [13] = test: Cytotoxicity against human HepaRG cells assessed as reduction in cell viability at 10 uM measured after 24 hrs by Celltiter-blue cell viability assay; type: cell-based
Outline: (§3)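 Differentiated HepaRG cells (Maintenance/Metabolism medium) exposed 24 h to 10 or 20 μM compound; viability by CellTiter-Blue, normalized to vehicle control. Means ± SEM of three independent experiments.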

HepaRG [14] = test: Cytotoxicity against human HepaRG cells assessed as reduction in cell viability at 20 uM measured after 24 hrs by Celltiter-blue cell viability assay; type: cell-based; outline: as §3
HUVEC = test: Cytotoxicity against HUVEC assessed as reduction in cell viability at 1 to 10 uM measured after 24 hrs by Celltiter-blue cell viability assay; type: cell-based; conditions: human, dose 1-10 µM
Outline: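 HUVECs seeded, adhered overnight, exposed 24 h to 1, 5 and 10 μM; CellTiter-Blue viability normalized to vehicle control; three independent experiments.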

[15] = Cytotoxicity against human PBMC assessed as reduction in cell viability at 1 to 10 uM measured after 48 hrs by propidium iodide staining based flow cytometry

| SMILES | Activity (HepG2 [1]) | inhibition (CEM [2]) | Activity (CCRF-CEM [3]) | inhibition (CEM [4]) | Activity (CEM [5]) | Activity (CCRF-CEM [6]) | Activity (CCRF-CEM [7]) | Activity (CCRF-CEM [8]) | Activity (CCRF-CEM [9]) | Activity (HepG2 [10]) | Activity (HepG2 [11]) | Activity (HepaRG [12]) | Activity (HepaRG [13]) | Activity (HepaRG [14]) | Activity (HUVEC) | Activity [15] |
| --- | --- | --- | --- | --- | --- | --- | --- | --- | --- | --- | --- | --- | --- | --- | --- | --- |
| COc1cc2c(cc1OC)[C@@H](Cc1ccc(Oc3cc(C[C@@H]4c5cc(OC)c(OC)cc5CCN4C)ccc3O)cc1)N(C)CC2 | Active |  |  |  |  |  |  |  |  |  |  |  |  |  |  |  |
| COc1cc2c3cc1Oc1c(OC)c(OC)cc4c1[C@@H](Cc1ccc(O)c(c1)Oc1ccc(cc1)C[C@@H]3N(C)CC2)N(C)CC4 | Active |  |  |  |  |  |  |  |  |  |  |  |  |  |  |  |
| COc1cc2c3cc1Oc1c(OC)c(OC)cc4c1C(Cc1ccc(Cl)c(c1)Oc1ccc(cc1)CC3N(C)CC2)N(C)CC4 (mixture of isomers) | Active | Active | inactive | Active | inactive | inactive | inactive | Active | Active | inactive | inactive |  |  |  |  |  |
| COc1cc2c3cc1Oc1c(OC)c(OC)cc4c1C(Cc1ccc(Cl)c(c1)Oc1ccc(cc1)CC3N(C)CC2)N(C)CC4 (racemic) [listing 1 of 2 here] |  |  |  |  |  |  |  |  |  |  |  | Toxic |  |  |  |  |
| COc1cc2c3cc1Oc1c(OC)c(OC)cc4c1C(CCCCOc1ccc(cc1)CC3N(C)CC2)N(C)CC4 (racemic) [listing 1 of 2 here] |  |  |  |  |  |  |  |  |  |  |  | Toxic |  |  |  |  |
| COc1cc2c3cc1Oc1c(OC)c(OC)cc4c1C(CCCCOc1ccc(cc1)CC3N(C)CC2)N(C)CC4 (racemic) [listing 2 of 2 here] | Active | inactive | inactive | inactive | inactive | inactive | inactive |  | inactive | inactive | inactive |  |  |  |  |  |
| COc1cc2c3cc1Oc1c(OC)c(OC)cc4c1C(Cc1ccc(Cl)c(c1)Oc1ccc(cc1)CC3N(C)CC2)N(C)CC4 (racemic) [listing 2 of 2 here] | Active | Active | inactive | Active | inactive | inactive | inactive |  | inactive | inactive | inactive |  |  |  |  |  |
| COc1cc2c3cc1Oc1c(OC)c(OC)cc4c1C(Cc1cccc(c1)Oc1ccc(cc1)CC3N(C)CC2)N(C)CC4 (racemic; form 1) [listing 1 of 2 here] |  |  |  |  |  |  |  |  |  |  |  |  | Toxic |  |  |  |
| COc1cc2c3cc1Oc1c(OC)c(OC)cc4c1C(Cc1ccc(OC(F)(F)F)c(c1)Oc1ccc(cc1)CC3N(C)CC2)N(C)CC4 (racemic; form 1) [listing 1 of 2 here] |  |  |  |  |  |  |  |  |  |  |  |  | Toxic | Toxic | Toxic | Toxic |
| COc1cc2c3cc1Oc1c(OC)c(OC)cc4c1C(Cc1cc(cs1)Oc1ccc(cc1)CC3N(C)CC2)N(C)CC4 (racemic; form 1) |  |  |  |  |  |  |  |  |  |  |  |  |  |  | Toxic | Toxic |
| COc1cc2c3cc1Oc1c(OC)c(OC)cc4c1C(Cc1ccc(OC(F)(F)F)c(c1)Oc1ccc(cc1)CC3N(C)CC2)N(C)CC4 (racemic; form 1) [listing 2 of 2 here] | Active | Active | inactive | Active | inactive | inactive | inactive | Active | Active | inactive | inactive |  |  |  |  |  |
| COc1cc2c3cc1Oc1c(OC)c(OC)cc4c1C(Cc1cccc(c1)Oc1ccc(cc1)CC3N(C)CC2)N(C)CC4 (racemic; form 1) [listing 2 of 2 here] | Active | Active | inactive | Active | inactive | inactive | inactive | Active | inactive | inactive | inactive |  |  |  |  |  |
| COc1cc2c3cc1Oc1c(OC)c(OC)cc4c1C(Cc1cccc(c1)Oc1ccc(cc1)CC3N(C)CC2)N(C)CC4 (racemic; form 2) [listing 1 of 2 here] |  |  |  |  |  |  |  |  |  |  |  | Toxic |  | Toxic |  |  |
| COc1cc2c3cc1Oc1c(OC)c(OC)cc4c1C(Cc1ccc(OC(F)(F)F)c(c1)Oc1ccc(cc1)CC3N(C)CC2)N(C)CC4 (racemic; form 2) |  |  |  |  |  |  |  |  |  |  |  | Toxic |  |  |  |  |
| COc1cc2c3cc1Oc1c(OC)c(OC)cc4c1C(Cc1cc(cs1)Oc1ccc(cc1)CC3N(C)CC2)N(C)CC4 (racemic; form 2) [listing 1 of 2 here] |  |  |  |  |  |  |  |  |  |  |  | Toxic | Toxic | Toxic |  |  |
| COc1cc2c3cc1Oc1c(OC)c(OC)cc4c1C(Cc1cc(cs1)Oc1ccc(cc1)CC3N(C)CC2)N(C)CC4 (racemic; form 2) [listing 2 of 2 here] | Active | Active | inactive | Active | inactive | inactive | inactive |  | inactive | inactive | inactive |  |  |  |  |  |
| COc1cc2c3cc1Oc1c(OC)c(OC)cc4c1C(Cc1cccc(c1)Oc1ccc(cc1)CC3N(C)CC2)N(C)CC4 (racemic; form 2) [listing 2 of 2 here] | Active | Active | inactive | Active | inactive | inactive | inactive |  | Active | inactive | inactive |  |  |  |  |  |
| COc1cc2c3cc1Oc1c(OC)c(OC)cc4c1C(CCCCOc1ccc(cc1)CC3N(C)CC2)N(C)CC4 (single isomer, unassigned; diastereomer 2) [listing 1 of 2 here] |  |  |  |  |  |  |  |  |  |  |  |  | Toxic | Toxic |  |  |
| COc1cc2c3cc1Oc1c(OC)c(OC)cc4c1C(CCCCOc1ccc(cc1)CC3N(C)CC2)N(C)CC4 (single isomer, unassigned; diastereomer 2) [listing 2 of 2 here] | Active | inactive | inactive | inactive | inactive | inactive | inactive |  | inactive | inactive | inactive |  |  |  |  |  |
| COc1ccc2cc1Oc1ccc(cc1)C[C@H]1c3cc(c(OC)cc3CCN1C)Oc1c(OC)c(OC)cc3c1[C@H](C2)N(C)CC3 [FANCHININ] | Active | Active | inactive | Active | inactive | inactive | inactive |  | inactive | inactive | inactive | Toxic | Toxic | Toxic | Toxic | Toxic |
